ChEMBL document CHEMBL2331220, “Benzimidazole clubbed with triazolo-thiadiazoles and triazolo-thiadiazines: new anticancer agents” (2013)

How the values were obtained:
Type in all cases: functional
SK-MEL-5 = test: Cytotoxicity against human SK-MEL-5 cells after 48 hrs by SRB assay; conditions: SK-MEL-5, 48 h
Outline: (§1)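 NCI 60-line five-dose screen. Cells were preincubated 24 h at 37 °C under 5% CO2 and 100% humidity, and time-zero plates were TCA-fixed when compound was added. Five 10-fold concentrations (0.01–100) were tested for 48 h. Cells were fixed with cold TCA (final 10%, 60 min, 4 °C), stained with 0.4% SRB for 10 min, and read at 515 nm. GI50, TGI and LC50 came from growth-percentage formulas, with out-of-range values given as > or <.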

TK-10 = test: Cytotoxicity against human TK10 cells after 48 hrs by SRB assay; conditions: TK-10, 48 h
Outline: (§2)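 NCI 60-line five-dose screen: cells plated, held 24 h at 37 °C, 5% CO₂ before treatment, with a TCA-fixed time-zero plate. Five final concentrations (0.01–100 µM, 10-fold dilutions) for 48 h. Cells fixed with cold TCA (10% final) and stained with 0.4% SRB in 1% acetic acid. Dye dissolved in 10 mM Tris and read at 515 nm. GI₅₀, TGI and LC₅₀ taken from percent-growth curves.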

Hs-578T = test: Cytotoxicity against human Hs578T cells after 48 hrs by SRB assay
Outline: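 NCI five-dose screen: cells preincubated 24 h at 37 °C, 5% CO₂, with time-zero plates TCA-fixed. Five 10-fold dilutions (0.01–100) were added and cells incubated for 48 h, then fixed in 10% TCA for 60 min at 4 °C. Staining used 0.4% SRB in 1% acetic acid, solubilised in 10 mM Tris, with A515 read. GI₅₀, TGI and LC₅₀ were derived from Tz, control and test absorbances.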

HCT-116 = test: Cytotoxicity against human HCT116 cells after 48 hrs by SRB assay; conditions: HCT-116, 48 h; outline: as §1
NCI/ADR-RES = test: Cytotoxicity against human NCI/ADR-RES cells after 48 hrs by SRB assay; outline: as §1
PC-3 = test: Cytotoxicity against human PC3 cells after 48 hrs by SRB assay; conditions: PC-3, 48 h; outline: as §1
UACC-257 = test: Cytotoxicity against human UACC257 cells after 48 hrs by SRB assay; conditions: UACC-257, 48 h; outline: as §2
HCT-15 = test: Cytotoxicity against human HCT15 cells after 48 hrs by SRB assay; conditions: HCT-15, 48 h; outline: as §1
MCF7 = test: Cytotoxicity against human MCF7 cells after 48 hrs by SRB assay; conditions: MCF7, 48 h; outline: as §1
MDA-MB-231 = test: Cytotoxicity against human MDA-MB-231 cells after 48 hrs by SRB assay; conditions: MDA-MB-231, 48 h; outline: as §1
IGROV-1 [1] = test: Cytotoxicity against human IGROV1 cells after 48 hrs by SRB assay; conditions: IGROV-1, 48 h; outline: as §1
M14 = test: Cytotoxicity against human M14 cells after 48 hrs by SRB assay; conditions: M14, 48 h; outline: as §1
UO-31 = test: Cytotoxicity against human UO31 cells after 48 hrs by SRB assay; conditions: UO-31, 48 h; outline: as §2
A549 = test: Cytotoxicity against human A549 cells after 48 hrs by SRB assay; conditions: A549, 48 h; outline: as §1
SF-539 = test: Cytotoxicity against human SF539 cells after 48 hrs by SRB assay; conditions: SF-539, 48 h; outline: as §1
OVCAR-4 = test: Cytotoxicity against human OVCAR4 cells after 48 hrs by SRB assay; conditions: OVCAR-4, 48 h; outline: as §1
IGROV-1 [2] = test: Cytotoxicity against human IGROV1 cells assessed as cell growth at 10 uM after 48 hrs by SRB assay relative to control; conditions: IGROV-1, 48 h, read-out: Activity
Outline: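 Single-dose NCI screen. Compound was added at 1 × 10^-5 M and cultures were incubated 48 h. End point was sulforhodamine B protein staining, reported as percent growth of treated cells versus untreated control cells.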

[3] = read-out: LC50 (the source's name)
[4] = read-out: pLC50 (the source's name) (converted)

O=C(CCc1nnc2sc(-c3ccc(Cl)cc3Cl)nn12)c1nc2ccccc2[nH]1
GI50 (SK-MEL-5; read-out: GI50): 1390 nM
CC50 (SK-MEL-5; [3]): 5190 nM
TGI (SK-MEL-5; read-out: TGI): 2690 nM
GI50 (SK-MEL-5; read-out: pGI50 (converted)): 1380 nM
CC50 (SK-MEL-5; [4]): 5250 nM
TGI (SK-MEL-5; read-out: pTGI (converted)): 2690 nM
GI50 (TK-10; read-out: GI50): 2010 nM
LC50 (TK-10; read-out: LC50): 6300 nM
TGI (TK-10; read-out: TGI): 3550 nM
GI50 (TK-10; read-out: pGI50 (converted)): 2000 nM
LC50 (TK-10; read-out: pLC50 (converted)): 6310 nM
TGI (TK-10; read-out: pTGI (converted)): 3550 nM
GI50 (Hs-578T; read-out: GI50): 478 nM
CC50 (Hs-578T; [3]): > 100000 nM
GI50 (Hs-578T; read-out: pGI50 (converted)): 479 nM
CC50 (Hs-578T; [4]): > 100000 nM
GI50 (HCT-116; read-out: GI50): 320 nM
CC50 (HCT-116; [3]): 5060 nM
TGI (HCT-116; read-out: TGI): 1240 nM
GI50 (HCT-116; read-out: pGI50 (converted)): 316 nM
CC50 (HCT-116; [4]): 5010 nM
TGI (HCT-116; read-out: pTGI (converted)): 1230 nM
GI50 (NCI/ADR-RES; read-out: GI50): 1560 nM
LC50 (NCI/ADR-RES; read-out: LC50): > 100000 nM
TGI (NCI/ADR-RES; read-out: TGI): 5800 nM
GI50 (NCI/ADR-RES; read-out: pGI50 (converted)): 1550 nM
LC50 (NCI/ADR-RES; read-out: pLC50 (converted)): > 100000 nM
TGI (NCI/ADR-RES; read-out: pTGI (converted)): 5750 nM
GI50 (PC-3; read-out: GI50): 695 nM
LC50 (concentration killing 50% of cells) (PC-3; read-out: LC50): > 100000 nM
TGI (PC-3; read-out: TGI): 3900 nM
GI50 (PC-3; read-out: pGI50 (converted)): 692 nM
LC50 (concentration killing 50% of cells) (PC-3; read-out: pLC50 (converted)): > 100000 nM
TGI (PC-3; read-out: pTGI (converted)): 3890 nM
GI50 (UACC-257; read-out: GI50): 2100 nM
LC50 (UACC-257; read-out: LC50): 22500 nM
TGI (UACC-257; read-out: TGI): 5010 nM
GI50 (UACC-257; read-out: pGI50 (converted)): 2090 nM
LC50 (UACC-257; read-out: pLC50 (converted)): 22400 nM
TGI (UACC-257; read-out: pTGI (converted)): 5010 nM
GI50 (HCT-15; read-out: GI50): 489 nM
TGI (HCT-15; read-out: TGI): 2210 nM
GI50 (HCT-15; read-out: pGI50 (converted)): 490 nM
TGI (HCT-15; read-out: pTGI (converted)): 2240 nM
GI50 (MCF7; read-out: GI50): 355 nM
LC50 (MCF7; read-out: LC50): 5970 nM
TGI (MCF7; read-out: TGI): 1500 nM
GI50 (MCF7; read-out: pGI50 (converted)): 355 nM
LC50 (MCF7; read-out: pLC50 (converted)): 6030 nM
TGI (MCF7; read-out: pTGI (converted)): 1510 nM
GI50 (MDA-MB-231; read-out: GI50): 1000 nM
LC50 (MDA-MB-231; read-out: LC50): 5870 nM
TGI (MDA-MB-231; read-out: TGI): 2420 nM
GI50 (MDA-MB-231; read-out: pGI50 (converted)): 1000 nM
LC50 (MDA-MB-231; read-out: pLC50 (converted)): 5890 nM
TGI (MDA-MB-231; read-out: pTGI (converted)): 2400 nM
GI50 (IGROV-1 [1]; read-out: GI50): 1310 nM
TGI (IGROV-1 [1]; read-out: TGI): 3510 nM
GI50 (IGROV-1 [1]; read-out: pGI50 (converted)): 1320 nM
TGI (IGROV-1 [1]; read-out: pTGI (converted)): 3470 nM
GI50 (M14; read-out: GI50): 596 nM
TGI (M14; read-out: TGI): 2450 nM
GI50 (M14; read-out: pGI50 (converted)): 603 nM
TGI (M14; read-out: pTGI (converted)): 2450 nM
GI50 (UO-31; read-out: GI50): 576 nM
LC50 (UO-31; read-out: LC50): 4630 nM
TGI (UO-31; read-out: TGI): 2020 nM
GI50 (UO-31; read-out: pGI50 (converted)): 575 nM
LC50 (UO-31; read-out: pLC50 (converted)): 4680 nM
TGI (UO-31; read-out: pTGI (converted)): 2040 nM
GI50 (A549; read-out: GI50): 2070 nM
CC50 (A549; [3]): > 100000 nM
TGI (A549; read-out: TGI): 5630 nM
GI50 (A549; read-out: pGI50 (converted)): 2090 nM
CC50 (A549; [4]): > 100000 nM
TGI (A549; read-out: pTGI (converted)): 5620 nM
GI50 (SF-539; read-out: GI50): 2170 nM
CC50 (SF-539; [3]): 22800 nM
TGI (SF-539; read-out: TGI): 4860 nM
GI50 (SF-539; read-out: pGI50 (converted)): 2190 nM
CC50 (SF-539; [4]): 22900 nM
TGI (SF-539; read-out: pTGI (converted)): 4900 nM
GI50 (OVCAR-4; read-out: GI50): 971 nM
CC50 (OVCAR-4; [3]): 8040 nM
TGI (OVCAR-4; read-out: TGI): 2820 nM
GI50 (OVCAR-4; read-out: pGI50 (converted)): 977 nM
CC50 (OVCAR-4; [4]): 8130 nM
TGI (OVCAR-4; read-out: pTGI (converted)): 2820 nM
growth at 10 µM (IGROV-1 [2]): 0.38%
